In ChEMBL document CHEMBL2380226, “Novel dual cyclooxygenase and lipoxygenase inhibitors targeting hyaluronan-CD44v6 pathway and inducing cytotoxicity in colon cancer cells” (Bioorg Med Chem, 2013):
Calls of active or inactive are those of the source. No cut-off for these calls is given here.

tested on: HT-29; experiment: Inhibition of hyaluronan-induced CD44 antigen variant exon 6 activity in human HT29 cells assessed as decrease in 5-LOX expression at 10 uM; type: cell-based; settings: not given

SMILES | inhibition
CC(C)(C)C1=CC(=NNC(=O)c2cccnc2)C=C(C(C)(C)C)C1=O | Active
Cc1ccc(-c2cc(C(F)(F)F)nn2-c2ccc(S(N)(=O)=O)cc2)cc1 [CELECOXIB] | Active

tested on: not listed separately; experiment: Cytotoxicity against mouse APC10.1 cells assessed as decrease in cell survival after 18 hrs by MTS assay; type: functional, cell-based; settings: not given
Method in brief: (§1)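 Cells were harvested, counted and seeded at 20 × 10^3 per well. After 18 h the medium was replaced with medium containing the agents. MTS/PMS reagent was freshly prepared at 2/0.92 mg/mL in DPBS and added in excess, then incubated at 5% CO2. Absorbance was read at 490 nm at 90 min, and cell-free blank absorbance was subtracted. IC50 is the concentration giving 50% inhibition of proliferation, reported as mean ± S.D. (three replicates of 4 independent analyses).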

SMILES | IC50 [µM]
CC(C)(C)C1=CC(=NNC(=O)c2cccnc2)C=C(C(C)(C)C)C1=O | 7.5
Cc1ccc(-c2cc(C(F)(F)F)nn2-c2ccc(S(N)(=O)=O)cc2)cc1 [CELECOXIB] | 4.2

species on record: Ovis aries; experiment: Selectivity ratio of IC50 for sheep placental COX-2 to IC50 for ram seminal vesicle COX-1; type: tissue-based; settings: not given

SMILES | Ratio IC50
CC(C)(C)C1=CC(=NNC(=O)c2cccnc2)C=C(C(C)(C)C)C1=O | 0.19

target: T1, Prostaglandin G/H synthase 1 (Ovis aries, UniProt P05979); experiment: Inhibition of ram seminal vesicle COX-1 using arachidonic acid as substrate assessed as production of PGF2alpha by enzyme immunoassay in presence of stannous chloride; settings: not given
T1 sequence (P05979 whole entry): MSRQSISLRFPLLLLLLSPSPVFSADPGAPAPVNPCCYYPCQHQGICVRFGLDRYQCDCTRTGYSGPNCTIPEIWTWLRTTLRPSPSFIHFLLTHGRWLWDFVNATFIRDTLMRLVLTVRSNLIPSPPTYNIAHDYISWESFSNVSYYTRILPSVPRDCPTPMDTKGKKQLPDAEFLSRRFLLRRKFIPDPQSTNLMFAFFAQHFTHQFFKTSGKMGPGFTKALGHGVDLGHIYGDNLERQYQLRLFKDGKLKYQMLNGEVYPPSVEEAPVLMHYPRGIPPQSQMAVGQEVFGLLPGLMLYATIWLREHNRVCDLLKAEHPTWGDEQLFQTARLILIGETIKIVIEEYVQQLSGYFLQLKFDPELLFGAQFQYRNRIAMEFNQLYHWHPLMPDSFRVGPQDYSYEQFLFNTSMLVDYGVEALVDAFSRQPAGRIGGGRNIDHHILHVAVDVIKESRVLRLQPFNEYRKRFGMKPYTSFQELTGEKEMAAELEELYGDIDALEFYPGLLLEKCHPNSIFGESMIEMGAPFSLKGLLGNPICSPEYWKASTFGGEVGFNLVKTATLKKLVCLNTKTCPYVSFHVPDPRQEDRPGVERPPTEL
Method in brief: (§2)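 PGH2 formed by the enzyme is reduced with stannous chloride to PGF, which is quantified by competitive EIA. PGs compete with a PG-acetylcholinesterase tracer for PG antiserum, and the complex is captured on an anti-rabbit antibody-coated well. Ellman's reagent is developed and absorbance is read at 405 nm. Percent inhibition is taken against control incubations, and IC50 comes from the concentration-inhibition curve.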

SMILES | IC50 [µM]
CC(C)(C)c1cc(/C=C2\SC(N)=NC2=O)cc(C(C)(C)C)c1O [DARBUFELONE] | 35
CC(C)(C)C1=CC(=NNC(=O)c2cccnc2)C=C(C(C)(C)C)C1=O | 48.6

tested on: not listed separately; experiment: Inhibition of hyaluronan-induced CD44 antigen variant exon 6 activity in human HT-29 cells expressing Has2 assessed as decrease in cell survival after 18 hrs by MTS assay; type: cell-based; settings: HT-29, 18 h; method in brief: as §1

SMILES | IC50 [µM]
CC(C)(C)C1=CC(=NNC(=O)c2cccnc2)C=C(C(C)(C)C)C1=O | 28.6
Cc1ccc(-c2cc(C(F)(F)F)nn2-c2ccc(S(N)(=O)=O)cc2)cc1 [CELECOXIB] | 18.3

tested on: not listed separately; experiment: Inhibition of hyaluronan-induced CD44 antigen variant exon 6 activity in human HCA-7 cells expressing Has2 assessed as decrease in cell survival after 18 hrs by MTS assay; type: cell-based; settings: HCA-7, 18 h; method in brief: as §1

SMILES | IC50 [µM]
CC(C)(C)C1=CC(=NNC(=O)c2cccnc2)C=C(C(C)(C)C)C1=O | 34.5
Cc1ccc(-c2cc(C(F)(F)F)nn2-c2ccc(S(N)(=O)=O)cc2)cc1 [CELECOXIB] | 17.5

tested on: not listed separately; experiment: Cytotoxicity against rat IEC-6 cells assessed as growth inhibition at 2 to 50 uM after 24 hrs by MTT assay; type: cell-based; settings: iec-6, 24 h
Method in brief: (§3)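 Cells were treated for 24 h at four concentrations in triplicate. MTT (stock 5 mg/ml in PBS, pH 7.2, filtered) was then added and incubated for 4 h at 37°C. Formazan was solubilized with 10% SDS in 0.01 N HCl, and absorbance was read at 570 nm to give viability.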

SMILES | Activity
CC(C)(C)C1=CC(=NNC(=O)c2cccnc2)C=C(C(C)(C)C)C1=O | Non-toxic

tested on: HCA-7; experiment: Cytotoxicity against human HCA-7 cells assessed as growth inhibition after 18 hrs by MTS assay; type: functional, cell-based; settings: not given; method in brief: as §1

SMILES | growth inhibition (GI)
CC(C)(C)C1=CC(=NNC(=O)c2cccnc2)C=C(C(C)(C)C)C1=O | Dose-dependent effect
Cc1ccc(-c2cc(C(F)(F)F)nn2-c2ccc(S(N)(=O)=O)cc2)cc1 [CELECOXIB] | Dose-dependent effect

tested on: HCA-7; experiment: Cytotoxicity against human HCA-7 cells assessed as growth inhibition at 2 to 50 uM after 24 hrs by MTT assay; type: functional, cell-based; settings: not given; method in brief: as §3

SMILES | growth inhibition (GI)
CC(C)(C)C1=CC(=NNC(=O)c2cccnc2)C=C(C(C)(C)C)C1=O | Active

tested on: HT-29; experiment: Inhibition of hyaluronan-induced CD44 antigen variant exon 6 activity in human HT29 cells assessed as decrease in COX-2 expression at 10 uM; type: cell-based; settings: not given

SMILES | inhibition
CC(C)(C)C1=CC(=NNC(=O)c2cccnc2)C=C(C(C)(C)C)C1=O | Active
Cc1ccc(-c2cc(C(F)(F)F)nn2-c2ccc(S(N)(=O)=O)cc2)cc1 [CELECOXIB] | Active

tested on: HT-29; experiment: Cytotoxicity against human HT-29 cells assessed as decrease in cell survival after 18 hrs by MTS assay; type: functional, cell-based; settings: HT-29, 18 h; method in brief: as §1

SMILES | IC50 [µM]
CC(C)(C)C1=CC(=NNC(=O)c2cccnc2)C=C(C(C)(C)C)C1=O | 11
Cc1ccc(-c2cc(C(F)(F)F)nn2-c2ccc(S(N)(=O)=O)cc2)cc1 [CELECOXIB] | 3

species on record: Mus musculus; experiment: Cytotoxicity against mouse APC10.1 cells expressing COX and LOX assessed as growth inhibition at 2 to 50 uM after 24 hrs by MTT assay; type: functional, cell-based; settings: not given; method in brief: as §3

SMILES | growth inhibition (GI)
CC(C)(C)C1=CC(=NNC(=O)c2cccnc2)C=C(C(C)(C)C)C1=O | Active

tested on: HT-29; experiment: Cytotoxicity against human HT-29 cells assessed as growth inhibition at 2 to 50 uM after 24 hrs by MTT assay; type: functional, cell-based; settings: not given; method in brief: as §3

SMILES | growth inhibition (GI)
CC(C)(C)C1=CC(=NNC(=O)c2cccnc2)C=C(C(C)(C)C)C1=O | Active

tested on: not listed separately; experiment: Cytotoxicity against human HCA-7 cells assessed as decrease in cell survival after 18 hrs by MTS assay; type: functional, cell-based; settings: HCA-7, 18 h; method in brief: as §1

SMILES | IC50 [µM]
CC(C)(C)C1=CC(=NNC(=O)c2cccnc2)C=C(C(C)(C)C)C1=O | 6.5
Cc1ccc(-c2cc(C(F)(F)F)nn2-c2ccc(S(N)(=O)=O)cc2)cc1 [CELECOXIB] | 2

tested on: not listed separately; experiment: Inhibition of hyaluronan-induced CD44 antigen variant exon 6 activity in mouse APC10.1 cells expressing Has2 assessed as decrease in cell survival after 18 hrs by MTS assay; type: cell-based; settings: not given; method in brief: as §1

SMILES | IC50 [µM]
CC(C)(C)C1=CC(=NNC(=O)c2cccnc2)C=C(C(C)(C)C)C1=O | 12.2
Cc1ccc(-c2cc(C(F)(F)F)nn2-c2ccc(S(N)(=O)=O)cc2)cc1 [CELECOXIB] | 6

target: T2, Prostaglandin G/H synthase 2 (Ovis aries, UniProt P79208); experiment: Inhibition of sheep placental COX-2 using arachidonic acid as substrate assessed as production of PGF2alpha by enzyme immunoassay in presence of stannous chloride; settings: not given; method in brief: as §2
T2 sequence (P79208 whole entry): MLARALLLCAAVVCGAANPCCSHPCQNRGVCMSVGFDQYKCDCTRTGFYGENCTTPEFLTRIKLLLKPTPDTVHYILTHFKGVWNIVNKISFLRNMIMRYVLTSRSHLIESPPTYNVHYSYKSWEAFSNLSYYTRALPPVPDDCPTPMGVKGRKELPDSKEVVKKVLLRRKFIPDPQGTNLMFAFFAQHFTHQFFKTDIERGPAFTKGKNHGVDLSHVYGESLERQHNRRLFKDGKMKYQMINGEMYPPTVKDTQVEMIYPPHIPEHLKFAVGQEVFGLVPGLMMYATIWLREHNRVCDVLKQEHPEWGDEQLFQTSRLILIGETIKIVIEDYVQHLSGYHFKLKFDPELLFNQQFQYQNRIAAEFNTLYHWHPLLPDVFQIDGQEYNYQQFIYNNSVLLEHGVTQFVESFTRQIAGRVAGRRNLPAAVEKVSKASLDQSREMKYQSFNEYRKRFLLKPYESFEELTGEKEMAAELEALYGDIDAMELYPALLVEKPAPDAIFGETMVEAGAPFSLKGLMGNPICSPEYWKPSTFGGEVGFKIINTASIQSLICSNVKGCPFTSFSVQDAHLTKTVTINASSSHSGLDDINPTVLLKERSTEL

SMILES | IC50 [µM]
CC(C)(C)c1cc(/C=C2\SC(N)=NC2=O)cc(C(C)(C)C)c1O [DARBUFELONE] | 0.48
CC(C)(C)C1=CC(=NNC(=O)c2cccnc2)C=C(C(C)(C)C)C1=O | 9.3

species on record: Mus musculus; experiment: Inhibition of hyaluronan-induced CD44 antigen variant exon 6 activity in mouse APC10.1 cells assessed as cell growth inhibition at 2 to 50 uM after 24 hrs by MTT assay; type: cell-based; settings: not given; method in brief: as §3

SMILES | growth inhibition (GI)
CC(C)(C)C1=CC(=NNC(=O)c2cccnc2)C=C(C(C)(C)C)C1=O | Active

species on record: Mus musculus; experiment: Inhibition of hyaluronan-induced CD44 antigen variant exon 6 activity in mouse APC10.1 cells assessed as cell growth inhibition after 18 hrs by MTS assay; type: cell-based; settings: not given; method in brief: as §1

SMILES | growth inhibition (GI)
CC(C)(C)C1=CC(=NNC(=O)c2cccnc2)C=C(C(C)(C)C)C1=O | Dose-dependent effect
Cc1ccc(-c2cc(C(F)(F)F)nn2-c2ccc(S(N)(=O)=O)cc2)cc1 [CELECOXIB] | Dose-dependent effect

tested on: HT-29; experiment: Cytotoxicity against human HT-29 cells assessed as growth inhibition after 18 hrs by MTS assay; type: functional, cell-based; settings: not given; method in brief: as §1

SMILES | growth inhibition (GI)
CC(C)(C)C1=CC(=NNC(=O)c2cccnc2)C=C(C(C)(C)C)C1=O | Dose-dependent effect
Cc1ccc(-c2cc(C(F)(F)F)nn2-c2ccc(S(N)(=O)=O)cc2)cc1 [CELECOXIB] | Dose-dependent effect
